In test [1] the test system is Syrian golden hamster. The test is described as follows: Induction of reverse cholestrol transport in high fat diet-induced dyslipidemia Syrian Golden hamster model assessed as increase in HNF1alpha mRNA expression in liver at 100 mg/kg, po administered for 1 week by qRT-PCR analysis. The class given is functional, organism-based. To be noted: Mesocricetus auratus. Background: Quantitative PCR measures a nucleic acid by following its amplification.

For test [2], the species on record is Mus musculus. As to the kind of experiment: Activation of Wnt3a/beta-catenin in differentiated mouse 3T3L1 cells assessed as down-regulation of AP2 protein expression at 20 uM after 16 to 24 hrs by Western blot analysis. The gist of the method:
(§1)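 3T3-L1 preadipocytes grown to confluence in high-glucose DMEM/10% FBS, then given differentiation media (0.5 mM IBMX, 5 µg/ml insulin, 250 nM dexamethasone) with or without 20 µM compound. Protein isolated at set time points, lysed with protease/phosphatase inhibitors, BCA-quantified, resolved by 8–12% SDS-PAGE, immunoblotted with ECL detection. β-actin loading control, densitometry normalized to actin, n=3.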
On the technique in general: Immunoblotting shows a protein as a band on a membrane.

In test [3] the test system is Syrian golden hamster. The test is described as follows: Anti-dyslipidemic activity in high fat diet-induced dyslipidemia Syrian Golden hamster model assessed as reduction in serum LDL levels at 100 mg/kg, po administered for 1 week followed by overnight fasting post last dose by clinical bio-analyzer analysis. The class given is functional, organism-based. To be noted: Mesocricetus auratus. The essentials: (§2)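 Male Syrian golden hamsters (8–10 wk, 100–120 g), 4 per group, given 45% kcal HFD for 4 days, then 100 mg/kg p.o. in 0.5% NaCMC daily for one week alongside HFD. Blood taken from retro-orbital plexus after overnight fast. TG, HDL, LDL, ALT, AST measured on a clinical bio-analyzer and NEFA by kit. Mean ± SEM, one-way ANOVA with Bonferroni.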

In test [4] the test system is 3T3-L1. As to the kind of experiment: Cell cycle arrest in mouse 3T3L1 cells assessed as reduction in accumulation at S phase at 10 to 20 uM after 24 hrs by propidium iodide-staining based flow cytometry. The class given is functional. The gist of the method:
(§3)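 Confluent 3T3-L1 preadipocytes given differentiation medium (0.5 mM IBMX, 5 µg/ml insulin, 250 nM dexamethasone) with 10 or 20 µM for 16 and 24 hr. Cells trypsinized, fixed in ice-cold 70% ethanol for 2 hr, stained with propidium iodide (40 µg/ml in RNase A buffer, 30 min, room temperature). Flow cytometry gave the fractions in G1, S and G2/M; three independent experiments.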
A general note: Flow cytometry measures light scatter and fluorescence of single cells or particles in a stream.

Test [5] is filed under the species Mus musculus. The test is described as follows: Activation of Wnt3a/beta-catenin in mouse 3T3L1 cells assessed as down-regulation of C/EBPalpha expression at 20 uM after 2 to 6 days in presence of FH353 by Western blot analysis. The class given is cell-based.
The subject of test [6] is 3T3-L1. The test is described as follows: Cell cycle arrest in mouse 3T3L1 cells assessed as reduction in accumulation at S phase at 10 to 20 uM after 16 hrs by propidium iodide-staining based flow cytometry. The class given is functional. The gist of the method:
as §3

Test [7] relates to Syrian golden hamster. As to the kind of experiment: Induction of reverse cholestrol transport in high fat diet-induced dyslipidemia Syrian Golden hamster model assessed as increase in ABCG5 mRNA expression in eWAT at 100 mg/kg, po administered for 1 week by qRT-PCR analysis. The class given is functional, organism-based. To be noted: Mesocricetus auratus.
Test [8] is filed under the species Mus musculus. As to the kind of experiment: Activation of Wnt3a/beta-catenin in differentiated mouse 3T3L1 cells assessed as upregulation of phosphorylated LRP6 expression at 20 uM after 16 to 24 hrs by Western blot analysis. The essentials: as §1
The species named for test [9] is Mus musculus. As to the kind of experiment: Activation of Wnt3a/beta-catenin in mouse 3T3L1 cells assessed as increase in SIRT1 mRNA expression at 20 uM by qRT-PCR analysis. The class given is cell-based. The essentials:
(§4)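 3T3-L1 cells differentiated with IBMX/dexamethasone/insulin media with or without 20 µM compound over the differentiation period. RNA extracted with TRIZOL, 500 ng reverse-transcribed to cDNA, then quantitative real-time PCR. Three independent experiments run in triplicate, mean ± SD, one-way ANOVA with Bonferroni posttest.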

In test [10] the test system is Syrian golden hamster. The test is described as follows: Induction of reverse cholestrol transport in high fat diet-induced dyslipidemia Syrian Golden hamster model assessed as increase in ABCG8 mRNA expression in eWAT at 100 mg/kg, po administered for 1 week by qRT-PCR analysis. The class given is functional, organism-based. To be noted: Mesocricetus auratus.
The species entered for test [11] is Mus musculus. As to the kind of experiment: Activation of Wnt3a/beta-catenin in mouse 3T3L1 cells assessed as increase in BMP2 mRNA expression at 20 uM by qRT-PCR analysis. The class given is cell-based. The essentials:
as §4

In test [12] the test system is 3T3-L1. As to the kind of experiment: Anti-adipogenic activity in mouse 3T3L1 cells assessed as reduction in lipid accumulation at early differentiation stage at 20 uM measured up to 3 days by Oil Red O absorbance method. The class given is functional, cell-based. The essentials:
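3T3-L1 or C3H10T1/2 cells given 20 µM compound with differentiation media for different time periods. Oil red O stain extracted from accumulated lipid with isopropanol and absorbance read at 492 nm. n=3, mean ± SD, Student t test against MDI+ group.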

The species named for test [13] is Mus musculus. As to the kind of experiment: Activation of Wnt3a/beta-catenin in mouse 3T3L1 cells assessed as down-regulation of AP2 mRNA expression at 20 uM by qRT-PCR analysis. The class given is cell-based. The gist of the method: as §4
For test [14], the system named is Syrian golden hamster. As to the kind of experiment: Anti-adipogenic activity in high fat diet-induced dyslipidemia Syrian Golden hamster model assessed as increase in beta-catenin levels in eWAT at 100 mg/kg, po administered for 1 week by Western blot analysis. The class given is functional, organism-based. Conditions: Mesocricetus auratus. The gist of the method:
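Male Syrian golden hamsters (8–10 wk, 100–120 g) fed 45% kcal HFD for 4 days, then dosed orally at 100 mg/kg in 0.5% NaCMC for one week, n=4 per group. Fenofibrate 100 mg/kg p.o. used as positive control. Epididymal WAT proteins Western blotted, three independent experiments.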

The subject of test [15] is Syrian golden hamster. The test is described as follows: Anti-dyslipidemic activity in high fat diet-induced dyslipidemia Syrian Golden hamster model assessed as reduction in serum triglycerides levels at 100 mg/kg, po administered for 1 week followed by overnight fasting post last dose by clinical bio-analyzer analysis. The class given is functional, organism-based. Conditions: Mesocricetus auratus. The gist of the method: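 Male Syrian Golden hamsters (8-10 weeks, 100-120 g), 4 per group, given 45% kCal high fat diet for 4 days, then HFD plus oral dosing in 0.5% w/v NaCMC for one week. After an overnight fast, blood was taken from the retro-orbital plexus under anesthesia and serum was analysed on a clinical bio-analyzer. Mean ± SEM; one-way ANOVA with Bonferroni post-test.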

The species entered for test [16] is Mus musculus. As to the kind of experiment: Activation of Wnt3a/beta-catenin in mouse 3T3L1 cells assessed as down-regulation of CDK4 expression at 20 uM after 16 to 24 hrs in presence of FH353 by Western blot analysis. The class given is cell-based. The essentials:
(§5)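 Confluent 3T3-L1 cells given differentiation media (IBMX/insulin/dexamethasone) with 20 µM compound, with or without the β-catenin/TCF inhibitor FH353 (10 µM). Proteins isolated at 16 and 24 h and Western blotted after SDS-PAGE and nitrocellulose transfer. Blocking in 5% milk/TBS-T, primary antibody overnight at 4 °C, chemiluminescent detection, β-actin control, three independent experiments.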

The species entered for test [17] is Mus musculus. As to the kind of experiment: Activation of Wnt3a/beta-catenin in differentiated mouse 3T3L1 cells assessed as down-regulation of C/EBPalpha protein expression at 20 uM after 16 to 24 hrs by Western blot analysis. The essentials: as §1
For test [18], the species on record is Mus musculus. The test is described as follows: Activation of Wnt3a/beta-catenin in mouse 3T3L1 cells assessed as down-regulation of cyclinD1 expression at 20 uM after 16 to 24 hrs in presence of FH353 by Western blot analysis. The class given is cell-based. The gist of the method: as §5
The test system of test [19] is Syrian golden hamster. As to the kind of experiment: Anti-atherosclerotic activity in high fat diet-induced dyslipidemia Syrian Golden hamster model assessed as reduction in atherogenic index by measuring serum triglycerides to HDL ratio at 100 mg/kg, po administered for 1 week followed by overnight fasting post last dose by clinical bio-analyzer analysis. The class given is functional, organism-based. To be noted: Mesocricetus auratus. The essentials: as §2

The record followed here is ChEMBL document CHEMBL4138193, “Novel indole and triazole based hybrid molecules exhibit potent anti-adipogenic and antidyslipidemic activity by activating Wnt3a/β-catenin pathway” (Eur J Med Chem, 2018).

SMILES strings stand for the structures. Calls of active or inactive are those of the source. No cut-off for these calls is given here.

Take `Cc1ccc(S(=O)(=O)N(Cc2cn(Cc3cccc(F)c3F)nn2)Cc2cn(S(=O)(=O)c3ccc(C)cc3)c3ccccc23)cc1`: the outcome with Syrian golden hamster [1], in the test filed under Mus musculus [2], in the test on Syrian golden hamster [3], in the test on 3T3-L1 [6], in the test on Syrian golden hamster [7] and in the test listed under Mus musculus [8] was Active. The outcome in the test listed under Mus musculus [9], in the test on Syrian golden hamster [10], in the test filed under Mus musculus [11], in the test on 3T3-L1 [12], in the test filed under Mus musculus [13] and with Syrian golden hamster [14] was Active. The result in the test with Syrian golden hamster [15], in the test filed under Mus musculus [17] and in the test on Syrian golden hamster [19] was Active. In addition, the outcome in the test on 3T3-L1 [4], in the test listed under Mus musculus [5], in the test listed under Mus musculus [16] and in the test listed under Mus musculus [18] was inactive.
